Experimental data from different studies.
Organism: Severe acute respiratory syndrome coronavirus 2

Structure (SMILES)	test	test system	conditions	measurement	result
CCOC(=O)c1ncc2[nH]c3cccc(OC(C)C)c3c2c1C	viral replication, inhibitor	Vero C1008	1 µM	inhibition	40.6%
CN(C)CCCN1c2ccccc2Sc2ccc(Cl)cc21	viral replication	Vero C1008	–	IC50	0.282 µM
COc1ccc2c(c1)c(CC(=O)O)c(C)n2C(=O)c1ccc(Cl)cc1	plaque formation	Vero C1008	–	EC50	~100 µM
O=C(O)c1c(Nc2cccc(F)c2)[nH]c2cc(Cl)ccc2c1=O	viral entry, inhibitor	NCI-H1299	pseudovirus	EC50	0.69 µM
Cn1c(C(=O)Nc2ccc(Cl)cc2)cc2c(=O)n3ccccc3nc21	viral replication	Vero	10 µM	inhibition	91.8%
Cc1cccc(CN2CCN(C(c3ccccc3)c3ccc(Cl)cc3)CC2)c1 (centres unmarked)	viral replication	Vero C1008	–	IC50	1.35 µM
COc1ccc(CCN(C)CCCC(C#N)(c2ccc(OC)c(OC)c2)C(C)C)cc1OC (centres unmarked)	viral replication, inhibitor	Huh-7	–	IC50	0.534 µM
CCCCCN(C(=O)NC)c1ccc2nc(CCCC)n(Cc3ccc(NC(=O)c4c(Cl)ccc(Cl)c4C(=O)O)cc3)c2c1	viral replication, inhibitor	Vero C1008	1 µM	inhibition	44.5%
CC(C)=CCc1c(O)ccc(C(=O)/C=C/c2ccc(O)cc2)c1O	cytopathic effect	Vero C1008	6.25 µM	inhibition	0%
CN(CCc1ccc(Cl)c(Cl)c1)CCN1CCCC1	viral replication, inhibitor	A549-ACE2	–	IC50	1.48 µM
CN[C@@H](C)C(=O)N[C@H](C(=O)N1CCC[C@H]1C(=O)Nc1sc(-c2ncco2)nc1-c1ccccc1)C1CCCCC1	viral replication, inhibitor	Vero C1008	1 µM	inhibition	42.2%
C=C[C@@](C)(/C=C/c1ccc(O)cc1)CCC=C(C)C	cytopathic effect	Vero C1008	25 µM	inhibition	0%
CCN(CCO)CCCC(C)Nc1ccnc2cc(Cl)ccc12 (centres unmarked)	viral replication, inhibitor	Huh-7	–	IC50	> 2 µM
Cn1c(C(=O)Nc2ccc3c(c2)OCCO3)cc2c(=O)n3ccccc3nc21	viral replication	Vero	10 µM	inhibition	91.8%
O=C(/C=C/c1ccc(O)c(O)c1/C=C/c1ccc(O)c(O)c1)O[C@H](Cc1ccc(O)c(O)c1)C(=O)O	cytopathic effect, inhibitor	Vero C1008	1.562 µM	inhibition	0%
CC(C)[C@H]1CC[C@H](C(=O)N[C@H](Cc2ccccc2)C(=O)O)CC1	viral replication, inhibitor	Huh-7	–	IC50	> 2 µM
Cn1cnc(Cn2c(=O)[nH]/c(=N\c3cc4cn(C)nc4cc3Cl)n(Cc3cc(F)c(F)cc3F)c2=O)n1	viral replication, inhibitor, qPCR	–	48 h	EC50	0.023 µM
CCCN(CCC)CCc1ccc(OC)c(OCCc2ccccc2)c1	viral replication, inhibitor	A549-ACE2	–	IC50	1.41 µM
N#C[C@@]1(c2ccc3c(N)ncnn23)O[C@H](CO)[C@@H](O)[C@H]1O	viral replication, inhibitor, qPCR	Vero C1008	–	EC50	0.38 µM
Cc1ccc(NC(=O)c2cc3c(=O)n4cccc(C)c4nc3n2C)cc1Cl	viral replication	Vero	10 nM	inhibition	25.8%
CC(C)/N=c1\cc2n(-c3ccc(Cl)cc3)c3ccccc3nc-2cc1Nc1ccc(Cl)cc1	viral replication, inhibitor	Huh-7	–	IC50	0.085 µM

Structure (SMILES)	test	test system	conditions	measurement	result
CCCCCCCCCCCCCCCCOCCCOP(=O)(O)OC[C@H]1O[C@@](C#N)(c2ccc3c(N)ncnn23)[C@H](O)[C@@H]1O	viral replication, inhibitor, qPCR	Vero C1008	48 h	EC90	0.73 µM
CN(Cc1cc(Br)cc(Br)c1N)C1CCCCC1	viral replication	Vero C1008	–	IC50	2.82 µM
CCc1ccc(NC(=O)c2cc3c(=O)n4ccccc4nc3n2C)cc1	viral replication	Vero	1 nM	inhibition	4.08%
O=C(O[C@@H]1Cc2c(O)cc(O)cc2O[C@@H]1c1cc(O)c(O)c(O)c1)c1cc(O)c(O)c(O)c1	cytopathic effect, inhibitor	Vero C1008	3.125 µM	inhibition	0%
Cc1cc(NC(=O)c2cc3c(=O)n4cccc(C)c4nc3n2C)ccc1Br	viral replication	Vero	1 µM	inhibition	74.7%
OC(CNCC(O)C1CCc2cc(F)ccc2O1)C1CCc2cc(F)ccc2O1 (centres unmarked)	viral replication, inhibitor	Huh-7	–	IC50	> 2 µM
CN(CCCN1c2ccccc2CCc2ccccc21)CC(=O)c1ccc(Cl)cc1	viral replication, inhibitor	A549-ACE2	–	IC50	7.76 µM
Cc1cccc(C)c1OCC(=O)N[C@@H](Cc1ccccc1)[C@@H](O)C[C@H](Cc1ccccc1)NC(=O)[C@H](C(C)C)N1CCCNC1=O	viral replication, inhibitor	Vero C1008	–	EC50	< 100 µM
CCCCCCCCCCCCCCCCCCOC[C@H](COP(=O)(O)OC[C@H]1O[C@@](C#N)(c2ccc3c(N)ncnn23)[C@H](O)[C@@H]1O)OCc1ccccc1	viral replication, inhibitor, qPCR	Vero C1008	48 h	EC90	0.16 µM
OCCOCCN1CCN(C(c2ccccc2)c2ccc(Cl)cc2)CC1 (centres unmarked)	viral replication, inhibitor	A549-ACE2	–	IC50	3.63 µM
O=C(NC1CCN(CCCCC2(C(=O)NCC(F)(F)F)c3ccccc3-c3ccccc32)CC1)c1ccccc1-c1ccc(C(F)(F)F)cc1	viral replication, inhibitor	Huh-7	–	IC50	0.765 µM
CCC(CC)COC(=O)[C@H](C)N[P@](=O)(OC[C@H]1O[C@@](C#N)(c2ccc3c(N)ncnn23)[C@H](O)[C@@H]1O)Oc1ccccc1	viral replication	Vero	1 µM	inhibition	95.2%
Cc1cc(C)c(N(C)CC(=O)Nc2nc(-c3ccccn3)c[nH]2)c(C)c1	viral replication, inhibitor	Vero C1008	1 µM	inhibition	50.7%
[2H]C([2H])(c1cc(F)c(F)cc1F)n1c(=O)n(Cc2ncn(C)n2)c(=O)[nH]/c1=N\c1cc2cn(C)nc2cc1Cl	viral replication, inhibitor, qPCR	–	48 h	EC50	0.024 µM
CCC(CC)COC(=O)[C@H](C)N[P@](=O)(OC[C@H]1O[C@@](C#N)(c2ccc3c(N)ncnn23)[C@H](O)[C@@H]1O)Oc1ccccc1	viral replication, inhibitor, qPCR	Vero C1008	–	EC50	1.13 µM
Clc1ccc(C(OCCN2CCCCC2)c2ccccc2)cc1 (centres unmarked)	viral replication, inhibitor	A549-ACE2	–	IC50	1.51 µM
CCCCCCCCCCCCCCCCCCOCCOP(=O)(O)OC[C@H]1O[C@@](C#N)(c2ccc3c(N)ncnn23)[C@H](O)[C@@H]1O	viral replication, inhibitor, qPCR	Vero C1008	–	EC50	0.3 µM
COc1ccc(C[C@@H]2c3cc(Oc4cc(C[C@@H]5c6cc(O)c(OC)cc6CCN5C)ccc4O)c(OC)cc3CCN2C)cc1	cytopathic effect, inhibitor	Vero C1008	50 µM	inhibition	66.7%
O=C(Nc1ccccc1F)c1cc2c(=O)n3ccccc3nc2n1Cc1ccccc1	viral replication	Vero	10 nM	inhibition	50.8%
CC(/C=C/C=C(\C)c1cc(C(C)(C)C)cc(C(C)(C)C)c1)=C\C(=O)O	viral replication, inhibitor	Vero C1008	1 µM	inhibition	61.6%
